test system: Liver microsome; assay: Metabolic stability assay in human liver microsomes assessed as parent drug disappearance at 1 uM after 20 mins by HPLC and mass spectrometry method; format: ADME; settings: not given; call rule not given here

Row | Structure (SMILES) | Stability
1 | CCOC(=O)N1CCN(C(=O)[C@H](CCC(=O)O)NC(=O)c2cc(N3CCCCC3CN(C)C)nc(-c3ccccc3)n2)CC1 (stereo partly specified) | Stable
2 | CCOC(=O)N1CCN(C(=O)[C@H](CCC(=O)O)NC(=O)c2cc(N3CCCC(O)C3)nc(-c3ccccc3)n2)CC1 (stereo partly specified) | Stable
3 | CCOC(=O)N1CCN(C(=O)[C@H](CCC(=O)O)NC(=O)c2cc(N[C@H]3CC[C@H](O)CC3)nc(-c3ccccc3)n2)CC1 | Stable
4 | CCOC(=O)N1CCN(C(=O)[C@H](CCC(=O)O)NC(=O)c2cc(N3CCOCC3)nc(-c3ccccc3)n2)CC1 | Stable

biological target: T1, Cytochrome P450 3A4 (Homo sapiens, UniProt P08684); assay: Inhibition of CYP3A4 in human liver microsomes assessed as reduction in testosterone 6beta-hydroxylation; format: ADME; settings: not given
T1 sequence (P08684 whole entry): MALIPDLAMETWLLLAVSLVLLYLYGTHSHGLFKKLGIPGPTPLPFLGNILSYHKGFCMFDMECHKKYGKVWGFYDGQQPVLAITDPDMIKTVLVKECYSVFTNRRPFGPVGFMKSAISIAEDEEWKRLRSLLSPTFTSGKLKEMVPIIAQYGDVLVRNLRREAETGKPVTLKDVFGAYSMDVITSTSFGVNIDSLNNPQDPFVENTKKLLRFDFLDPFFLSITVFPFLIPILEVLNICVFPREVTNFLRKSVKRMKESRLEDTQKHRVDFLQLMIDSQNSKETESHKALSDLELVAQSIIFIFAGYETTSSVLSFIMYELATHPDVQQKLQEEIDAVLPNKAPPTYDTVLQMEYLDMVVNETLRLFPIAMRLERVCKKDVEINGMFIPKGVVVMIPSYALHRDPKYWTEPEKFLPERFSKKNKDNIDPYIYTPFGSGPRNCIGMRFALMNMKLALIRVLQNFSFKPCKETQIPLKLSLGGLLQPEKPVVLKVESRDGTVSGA

Row | Structure (SMILES) | inhibition (INH)
5 | CCOC(=O)N1CCN(C(=O)[C@H](CCC(=O)O)NC(=O)c2cc(N3CCCCC3CN(C)C)nc(-c3ccccc3)n2)CC1 (stereo partly specified) | Not Active
6 | CCOC(=O)N1CCN(C(=O)[C@H](CCC(=O)O)NC(=O)c2cc(N3CCCC(O)C3)nc(-c3ccccc3)n2)CC1 (stereo partly specified) | Not Active
7 | CCOC(=O)N1CCN(C(=O)[C@H](CCC(=O)O)NC(=O)c2cc(N[C@H]3CC[C@H](O)CC3)nc(-c3ccccc3)n2)CC1 | Not Active
8 | CCOC(=O)N1CCN(C(=O)[C@H](CCC(=O)O)NC(=O)c2cc(N3CCOCC3)nc(-c3ccccc3)n2)CC1 | Not Active

biological target: T1, Cytochrome P450 3A4; assay: Inhibition of CYP3A4 in human liver microsomes assessed as reduction in midazolam 1'-hydroxylation; format: ADME; settings: not given

Row | Structure (SMILES) | inhibition (INH)
9 | CCOC(=O)N1CCN(C(=O)[C@H](CCC(=O)O)NC(=O)c2cc(N3CCCCC3CN(C)C)nc(-c3ccccc3)n2)CC1 (stereo partly specified) | Not Active
10 | CCOC(=O)N1CCN(C(=O)[C@H](CCC(=O)O)NC(=O)c2cc(N3CCCC(O)C3)nc(-c3ccccc3)n2)CC1 (stereo partly specified) | Not Active
11 | CCOC(=O)N1CCN(C(=O)[C@H](CCC(=O)O)NC(=O)c2cc(N[C@H]3CC[C@H](O)CC3)nc(-c3ccccc3)n2)CC1 | Not Active
12 | CCOC(=O)N1CCN(C(=O)[C@H](CCC(=O)O)NC(=O)c2cc(N3CCOCC3)nc(-c3ccccc3)n2)CC1 | Not Active

test system: Platelet; assay: Inhibition of ADP-induced platelet aggregation in human platelet rich plasma assessed as remaining activity at 500 nM by in-vitro light transmission aggregometry assay; format: functional; settings: not given
Method in brief: (§1)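 Light transmission aggregometry in human platelet-rich plasma; compound incubated, aggregation triggered with 3 µM ADP; remaining activity (RA) recorded at a single compound level (1000, 500 or 100 nM).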

Row | Structure (SMILES) | Activity
13 | CCOC(=O)N1CCN(C(=O)[C@H](CCC(=O)O)NC(=O)c2cc(N3CCCCC3CN(C)C)nc(-c3ccccc3)n2)CC1 (stereo partly specified) | 30%
14 | CCOC(=O)N1CCN(C(=O)[C@H](CCC(=O)O)NC(=O)c2cc(N3CCCC(O)C3)nc(-c3ccccc3)n2)CC1 (stereo partly specified) | <30%
15 | CCOC(=O)N1CCN(C(=O)[C@H](CCC(=O)O)NC(=O)c2cc(N[C@H]3CC[C@H](O)CC3)nc(-c3ccccc3)n2)CC1 | 30%
16 | CCOC(=O)N1CCN(C(=O)[C@H](CCC(=O)O)NC(=O)c2cc(N3CCOCC3)nc(-c3ccccc3)n2)CC1 | <30%

biological target: P2Y purinoceptor 12 (Homo sapiens, UniProt Q9H244); assay: Displacement of [3H]-2-methyl-thio-adenosine 5'-diphosphate from human recombinant P2Y12 expressed in CHO cell membranes by scintillation counting method; settings: not given
Method in brief: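 CHO cells expressing recombinant P2Y₁₂ receptors, incubated with tritium-labeled 2-methyl-thio-adenosine 5'-diphosphate plus test compound; IC₅₀ from displacement curves, each point in triplicate; reference compound run with every compound set, and set re-analyzed if its IC₅₀ fell outside pre-set 95% confidence interval.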

Chain of P2Y purinoceptor 12 (Q9H244 whole entry): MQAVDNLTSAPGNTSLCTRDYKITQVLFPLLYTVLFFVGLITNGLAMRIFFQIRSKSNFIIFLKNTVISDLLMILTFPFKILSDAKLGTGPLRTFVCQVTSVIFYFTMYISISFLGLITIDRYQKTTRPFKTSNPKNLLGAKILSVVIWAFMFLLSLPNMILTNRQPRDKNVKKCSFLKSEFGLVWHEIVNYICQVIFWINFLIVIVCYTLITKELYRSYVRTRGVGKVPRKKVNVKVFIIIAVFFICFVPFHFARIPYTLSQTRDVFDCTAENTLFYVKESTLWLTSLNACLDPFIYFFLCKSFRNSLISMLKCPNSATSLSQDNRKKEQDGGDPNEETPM

Row | Structure (SMILES) | IC50
17 | CCOC(=O)N1CCN(C(=O)[C@H](CCC(=O)O)NC(=O)c2cc(N3CCCCC3CN(C)C)nc(-c3ccccc3)n2)CC1 (stereo partly specified) | 291 nM
18 | CCOC(=O)N1CCN(C(=O)[C@H](CCC(=O)O)NC(=O)c2cc(N3CCCC(O)C3)nc(-c3ccccc3)n2)CC1 (stereo partly specified) | 21 nM

biological target: Cytochrome P450 2C9 (Homo sapiens, UniProt P11712); assay: Inhibition of CYP2C9 in human liver microsomes assessed as reduction in diclofenac 4'-hydroxylation; format: ADME; settings: not given
Sequence (P11712 whole entry): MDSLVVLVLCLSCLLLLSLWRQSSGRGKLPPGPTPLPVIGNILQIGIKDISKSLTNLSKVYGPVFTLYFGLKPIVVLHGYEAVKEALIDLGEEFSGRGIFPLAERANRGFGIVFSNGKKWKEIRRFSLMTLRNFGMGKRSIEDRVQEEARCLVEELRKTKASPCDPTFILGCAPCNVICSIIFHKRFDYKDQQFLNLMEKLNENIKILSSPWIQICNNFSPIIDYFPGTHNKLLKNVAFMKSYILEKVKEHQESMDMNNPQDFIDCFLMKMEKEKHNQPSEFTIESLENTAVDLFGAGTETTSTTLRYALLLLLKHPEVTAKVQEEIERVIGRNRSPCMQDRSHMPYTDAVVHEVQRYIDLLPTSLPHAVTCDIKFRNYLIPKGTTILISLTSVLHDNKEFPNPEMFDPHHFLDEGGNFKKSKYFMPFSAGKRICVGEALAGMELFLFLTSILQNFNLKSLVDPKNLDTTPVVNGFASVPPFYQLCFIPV

Row | Structure (SMILES) | inhibition (INH)
19 | CCOC(=O)N1CCN(C(=O)[C@H](CCC(=O)O)NC(=O)c2cc(N3CCCCC3CN(C)C)nc(-c3ccccc3)n2)CC1 (stereo partly specified) | Not Active
20 | CCOC(=O)N1CCN(C(=O)[C@H](CCC(=O)O)NC(=O)c2cc(N3CCCC(O)C3)nc(-c3ccccc3)n2)CC1 (stereo partly specified) | Not Active
21 | CCOC(=O)N1CCN(C(=O)[C@H](CCC(=O)O)NC(=O)c2cc(N[C@H]3CC[C@H](O)CC3)nc(-c3ccccc3)n2)CC1 | Not Active
22 | CCOC(=O)N1CCN(C(=O)[C@H](CCC(=O)O)NC(=O)c2cc(N3CCOCC3)nc(-c3ccccc3)n2)CC1 | Not Active

test system: not listed separately; assay: Solubility in neutral pH; format: physicochemical; settings: not given

Row | Structure (SMILES) | solubility
23 | CCOC(=O)N1CCN(C(=O)[C@H](CCC(=O)O)NC(=O)c2cc(N3CCCCC3CN(C)C)nc(-c3ccccc3)n2)CC1 (stereo partly specified) | soluble
24 | CCOC(=O)N1CCN(C(=O)[C@H](CCC(=O)O)NC(=O)c2cc(N3CCCC(O)C3)nc(-c3ccccc3)n2)CC1 (stereo partly specified) | soluble
25 | CCOC(=O)N1CCN(C(=O)[C@H](CCC(=O)O)NC(=O)c2cc(N[C@H]3CC[C@H](O)CC3)nc(-c3ccccc3)n2)CC1 | soluble
26 | CCOC(=O)N1CCN(C(=O)[C@H](CCC(=O)O)NC(=O)c2cc(N3CCOCC3)nc(-c3ccccc3)n2)CC1 | soluble

test system: Platelet; assay: Inhibition of ADP-induced platelet aggregation in human platelet rich plasma by in-vitro light transmission aggregometry assay; format: functional; settings: Homo sapiens, Platelet, Plasma
Method in brief: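 Human platelet-rich plasma incubated with compound, aggregation induced by 3 µM ADP and read by light transmission aggregometry; IC₅₀ derived from concentration–response curve.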

Row | Structure (SMILES) | IC50
27 | CCOC(=O)N1CCN(C(=O)[C@H](CCC(=O)O)NC(=O)c2cc(N3CCCC(O)C3)nc(-c3ccccc3)n2)CC1 (stereo partly specified) | 73 nM

biological target: Voltage-gated inwardly rectifying potassium channel KCNH2 (Homo sapiens, UniProt Q12809); assay: Inhibition of human ERG expressed in HEK cells by patch-clamp assay; format: cell-based; settings: hek293
Sequence (Q12809 whole entry): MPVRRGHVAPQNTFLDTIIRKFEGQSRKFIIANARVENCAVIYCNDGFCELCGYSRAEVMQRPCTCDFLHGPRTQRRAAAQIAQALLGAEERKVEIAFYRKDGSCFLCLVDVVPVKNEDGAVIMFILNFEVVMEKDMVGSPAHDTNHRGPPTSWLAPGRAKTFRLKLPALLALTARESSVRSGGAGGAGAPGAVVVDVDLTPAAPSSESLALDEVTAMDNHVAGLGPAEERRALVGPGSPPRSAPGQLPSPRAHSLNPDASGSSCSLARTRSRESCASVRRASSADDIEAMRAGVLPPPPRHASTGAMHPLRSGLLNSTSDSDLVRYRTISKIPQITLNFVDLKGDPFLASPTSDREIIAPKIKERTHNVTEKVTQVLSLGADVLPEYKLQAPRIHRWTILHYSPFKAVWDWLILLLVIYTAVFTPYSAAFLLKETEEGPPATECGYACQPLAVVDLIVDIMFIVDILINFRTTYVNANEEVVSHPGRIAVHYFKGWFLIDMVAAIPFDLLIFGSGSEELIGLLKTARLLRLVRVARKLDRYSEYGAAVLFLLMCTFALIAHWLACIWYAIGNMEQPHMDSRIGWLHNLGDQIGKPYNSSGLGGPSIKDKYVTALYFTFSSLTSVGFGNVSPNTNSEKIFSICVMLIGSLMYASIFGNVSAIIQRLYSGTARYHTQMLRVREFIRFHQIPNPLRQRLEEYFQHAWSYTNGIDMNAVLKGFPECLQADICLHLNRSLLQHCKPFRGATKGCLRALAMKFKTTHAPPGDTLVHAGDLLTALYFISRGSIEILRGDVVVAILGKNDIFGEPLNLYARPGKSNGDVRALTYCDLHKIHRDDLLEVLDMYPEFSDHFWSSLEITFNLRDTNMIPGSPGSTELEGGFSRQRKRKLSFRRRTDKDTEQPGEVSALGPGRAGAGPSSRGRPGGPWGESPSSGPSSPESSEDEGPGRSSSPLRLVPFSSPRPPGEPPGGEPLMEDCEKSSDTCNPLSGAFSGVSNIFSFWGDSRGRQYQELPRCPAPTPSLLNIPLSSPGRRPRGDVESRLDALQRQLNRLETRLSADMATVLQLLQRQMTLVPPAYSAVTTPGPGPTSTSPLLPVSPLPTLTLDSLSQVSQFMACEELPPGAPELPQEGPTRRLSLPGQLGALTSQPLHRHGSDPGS

Row | Structure (SMILES) | inhibition (INH)
28 | CCOC(=O)N1CCN(C(=O)[C@H](CCC(=O)O)NC(=O)c2cc(N3CCCCC3CN(C)C)nc(-c3ccccc3)n2)CC1 (stereo partly specified) | Not Active
29 | CCOC(=O)N1CCN(C(=O)[C@H](CCC(=O)O)NC(=O)c2cc(N3CCCC(O)C3)nc(-c3ccccc3)n2)CC1 (stereo partly specified) | Not Active
30 | CCOC(=O)N1CCN(C(=O)[C@H](CCC(=O)O)NC(=O)c2cc(N[C@H]3CC[C@H](O)CC3)nc(-c3ccccc3)n2)CC1 | Not Active
31 | CCOC(=O)N1CCN(C(=O)[C@H](CCC(=O)O)NC(=O)c2cc(N3CCOCC3)nc(-c3ccccc3)n2)CC1 | Not Active

test system: not listed separately; assay: Solubility in basic pH; format: physicochemical; settings: not given

Row | Structure (SMILES) | solubility
32 | CCOC(=O)N1CCN(C(=O)[C@H](CCC(=O)O)NC(=O)c2cc(N3CCCCC3CN(C)C)nc(-c3ccccc3)n2)CC1 (stereo partly specified) | soluble
33 | CCOC(=O)N1CCN(C(=O)[C@H](CCC(=O)O)NC(=O)c2cc(N3CCCC(O)C3)nc(-c3ccccc3)n2)CC1 (stereo partly specified) | soluble
34 | CCOC(=O)N1CCN(C(=O)[C@H](CCC(=O)O)NC(=O)c2cc(N[C@H]3CC[C@H](O)CC3)nc(-c3ccccc3)n2)CC1 | soluble
35 | CCOC(=O)N1CCN(C(=O)[C@H](CCC(=O)O)NC(=O)c2cc(N3CCOCC3)nc(-c3ccccc3)n2)CC1 | soluble

biological target: Cytochrome P450 2D6 (Homo sapiens, UniProt P10635); assay: Inhibition of CYP2D6 in human liver microsomes assessed as reduction in dextromethorphan-O demethylation; format: ADME; settings: not given
Sequence (P10635 whole entry): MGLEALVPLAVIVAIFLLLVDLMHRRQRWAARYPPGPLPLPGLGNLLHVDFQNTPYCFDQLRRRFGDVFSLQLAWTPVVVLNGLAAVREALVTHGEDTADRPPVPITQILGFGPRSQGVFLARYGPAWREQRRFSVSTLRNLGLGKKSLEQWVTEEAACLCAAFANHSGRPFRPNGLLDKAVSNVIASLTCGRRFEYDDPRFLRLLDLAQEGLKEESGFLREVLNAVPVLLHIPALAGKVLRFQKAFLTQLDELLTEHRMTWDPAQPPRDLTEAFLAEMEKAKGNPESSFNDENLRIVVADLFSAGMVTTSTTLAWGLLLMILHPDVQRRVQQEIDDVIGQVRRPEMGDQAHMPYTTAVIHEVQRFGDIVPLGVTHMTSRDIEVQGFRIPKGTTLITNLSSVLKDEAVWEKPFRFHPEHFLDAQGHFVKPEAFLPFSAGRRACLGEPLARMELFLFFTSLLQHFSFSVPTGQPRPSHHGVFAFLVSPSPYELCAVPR

Row | Structure (SMILES) | inhibition (INH)
36 | CCOC(=O)N1CCN(C(=O)[C@H](CCC(=O)O)NC(=O)c2cc(N3CCCCC3CN(C)C)nc(-c3ccccc3)n2)CC1 (stereo partly specified) | Not Active
37 | CCOC(=O)N1CCN(C(=O)[C@H](CCC(=O)O)NC(=O)c2cc(N3CCCC(O)C3)nc(-c3ccccc3)n2)CC1 (stereo partly specified) | Not Active
38 | CCOC(=O)N1CCN(C(=O)[C@H](CCC(=O)O)NC(=O)c2cc(N[C@H]3CC[C@H](O)CC3)nc(-c3ccccc3)n2)CC1 | Not Active
39 | CCOC(=O)N1CCN(C(=O)[C@H](CCC(=O)O)NC(=O)c2cc(N3CCOCC3)nc(-c3ccccc3)n2)CC1 | Not Active

test system: Platelet; assay: Inhibition of ADP-induced platelet aggregation in human platelet rich plasma assessed as remaining activity at 100 nM by in-vitro light transmission aggregometry assay; format: functional; settings: not given; method in brief: as §1

Row | Structure (SMILES) | Activity
40 | CCOC(=O)N1CCN(C(=O)[C@H](CCC(=O)O)NC(=O)c2cc(N3CCCC(O)C3)nc(-c3ccccc3)n2)CC1 (stereo partly specified) | <70%
41 | CCOC(=O)N1CCN(C(=O)[C@H](CCC(=O)O)NC(=O)c2cc(N3CCOCC3)nc(-c3ccccc3)n2)CC1 | <70%

test system: Liver microsome; assay: Metabolic stability assay in rat liver microsomes assessed as parent drug disappearance at 1 uM after 20 mins by HPLC and mass spectrometry method; format: ADME; settings: not given

Row | Structure (SMILES) | Stability
42 | CCOC(=O)N1CCN(C(=O)[C@H](CCC(=O)O)NC(=O)c2cc(N3CCCCC3CN(C)C)nc(-c3ccccc3)n2)CC1 (stereo partly specified) | Stable
43 | CCOC(=O)N1CCN(C(=O)[C@H](CCC(=O)O)NC(=O)c2cc(N3CCCC(O)C3)nc(-c3ccccc3)n2)CC1 (stereo partly specified) | Stable
44 | CCOC(=O)N1CCN(C(=O)[C@H](CCC(=O)O)NC(=O)c2cc(N[C@H]3CC[C@H](O)CC3)nc(-c3ccccc3)n2)CC1 | Stable
45 | CCOC(=O)N1CCN(C(=O)[C@H](CCC(=O)O)NC(=O)c2cc(N3CCOCC3)nc(-c3ccccc3)n2)CC1 | Stable

test system: not listed separately; assay: Potency shift, ratio of IC50 for inhibition of ADP-induced platelet aggregation in human platelet rich plasma to IC50 for displacement of [3H]-2-methyl-thio-adenosine 5'-diphosphate from human recombinant P2Y12 expressed in CHO cell membranes; settings: not given

Row | Structure (SMILES) | Ratio IC50
46 | CCOC(=O)N1CCN(C(=O)[C@H](CCC(=O)O)NC(=O)c2cc(N3CCCC(O)C3)nc(-c3ccccc3)n2)CC1 (stereo partly specified) | 3.5
